Source: PubChem BioAssay
Cav32 inh: blocks human Cav3.2 T-type calcium channel | O95180 | Cav3.2-expressing cells, Fluo-4 calcium fluorescence FDSS; stronger effect = lower value | B-score at 10 µM | 4% of 100,000 active;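 active = single-dose well whose peak fluorescence ratio is a statistical outlier from its plate by either plate-standardised score or position-corrected B-score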
EphB4 ephrin blk: EphB4-ephrin-B2 interaction antagonism | P54760 | EphB4 LBD / TNYL-RAW-Alexa532 peptide, fluorescence polarization | inhibition, % at 7 µM | 0.15% of 97,000 active | AID 720;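 active = inhibition above the screen-wide mean inhibition plus 3 SD, cut at about 15% in these data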;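 note: 0% = DMSO wells and 100% = excess unlabeled TNYL-RAW peptide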
HIV Rev-RRE inh: HIV Rev-RRE protein-RNA interaction inhibition. P05866. Rev peptide-RRE RNA binding, FRET. inhibition, % at 8 µM. 0.79% of 97,000 active. AID 704;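 active = inhibition above the screen-wide mean plus 3 SD, cut at about 35% in these data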;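 note: 0% = median DMSO wells and 100% = median Neomycin B control wells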
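Test system – labelled RRE RNA duplex and labelled Rev peptide · Reagent – labelled Rev peptide · Doses – one concentration, 8 µM nominal · Incubation – 5 + 15 min at 25 °C · Signal – FRET fluorescence readout · Read-out basis – % inhibition of FRET ratio versus controls · Control set – DMSO wells as 0% and neomycin B wells as 100% inhibition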
DAT uptake mod: modulates human dopamine transporter uptake under cocaine; 1.3% of 110,000 active; B-score at 10 µM; AID 449768; Q01959; LLC-PK1 hDAT cells, [14C]-dopamine uptake with cocaine IC80; actives deviate in either direction;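 active = Z score or B-score, a plate-position-corrected score, falls beyond the plate's 99.7% confidence bounds, in either direction; inactive = both scores lie inside the 99.7% bounds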;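 note: scored against the spread of the other compound wells on the same plate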
Active calls of the source: *; nt = not tested or not shown; [ ] = dose if it differs, or a comment. Sampled rows, rich in hits. Any-hit rate of the full collection: about 5.4%.

SMILES	Cav32 inh	EphB4 ephrin blk	HIV Rev-RRE inh	DAT uptake mod
COc1cccc(NC(=O)CSc2nnc(Cc3cccn3C)n2-c2ccc(F)cc2)c1	-5*	-3	0	2
Cc1ccc2[nH]cc(CCNC(=O)Nc3ccccc3)c2c1	-3.9*	3	5	0.23
Cc1ccc(OCCN2CCN(c3ncnc4sc(C)c(C)c34)CC2)cc1	-3.6*	12	7	0.88
Cc1cc(Nc2cc(Cl)nc(Sc3ccc(NC(=O)C4CC4)cc3)n2)n[nH]1	0.33	nt	nt	-2.6*
Cc1ccc(C(=O)NNC(=O)C2CCN(Cc3ccccc3)CC2)cc1	nt	-4	-1	0.79
Cc1ccc(S(=O)(=O)N2CCCN(c3nc4cc(C)ccc4cc3C#N)CC2)cc1	1.3	6	37*	1.8
CCC(C(=O)NCc1ccc(F)cc1)N(Cc1ccco1)C(=O)c1snc(C(N)=O)c1N (stereo unspecified)	-0.0032	-10	2	4.3*
COc1cccc(-c2nnc3sc(C4CCCCC4)nn23)c1	-1.7	3	10	-8.3*
CCN1CCN(c2nc3ccccc3nc2C(C#N)S(=O)(=O)c2ccc(C)cc2)CC1 (stereo unspecified)	nt	-7	2	nt
COC(=O)c1ccccc1NC(=O)CN1CCN(C23CC4CC(CC(C4)C2)C3)CC1	1.3	nt	nt	-0.3
CCCCCC[C@@H]([C@@H](C)O)n1cnc2c(N)ncnc21	nt	nt	nt	0.55
CCc1ccc(OCCNC(=O)c2ccccc2SCc2ccccc2)cc1	-6.8*	-1	7	0.3
CC(=O)N1CCN(C(=O)COc2ccc(Br)cc2)CC1	-1.5	1	9	-0.95
COc1ccccc1N1CCN(CC(O)COc2ccc3c(c2)CCC3)CC1 (stereo unspecified)	-6.1*	-1	8	1.9
COc1ccc(S(=O)(=O)C(C#N)c2nc3ccccc3nc2N2CCCC(C)C2)cc1 (stereo unspecified)	-4.6*	0	38*	0.26
Cc1ccc(C(=O)C2=C(O)C(=O)N(c3ncccn3)C2c2ccc(Cl)cc2)o1 (stereo unspecified)	-0.22	-9	4	0.62
Clc1nc(NCc2cccnc2)nc(N2CCOCC2)n1	0.41	-6	6	0.23
CC(C)=CCOc1ccc([C@@H]2COc3c(ccc4c3C=CC(C)(C)O4)C2)c(O)c1	0.33	nt	nt	-0.29
O=C(NCc1ccco1)c1ccccc1NS(=O)(=O)c1ccc(Cl)s1	-7.4*	1	0	-0.9
C=CCn1c(SCC(=O)Nc2cccc3ccccc23)nnc1-c1cnccn1	0.26	2	-2	-0.048
Cc1cc(C)c(OC2(c3ccccc3)OC(=O)c3ccccc32)c(C)c1 (stereo unspecified)	-3.7	12	25	-1.3
c1ccc2[nH]c(CN3CCN(c4ncnc5c4oc4ccccc45)CC3)nc2c1	-1.3	2	11	0.64
C/C(=N\NC(=O)c1cccc(S(=O)(=O)Nc2ccccc2Cl)c1)c1ccc(-n2ccnc2)cc1	0.31	5	1	-0.09
CCOC(=O)C1CCCN(C(=S)Nc2cc(C)cc(C)c2)C1 (stereo unspecified)	0.43	0	-3	0.59
CC(C)N1CC=C2C(C#N)=C(N)C(C#N)(C#N)[C@H](c3ccoc3)[C@H]2C1	-4.6*	0	107*[fluorescence artefact?]	0.017
SMILES	Cav32 inh	EphB4 ephrin blk	HIV Rev-RRE inh	DAT uptake mod
COc1ccccc1NC(=O)CN(Cc1ccccc1)S(C)(=O)=O	-0.14	-5	1	0.92
Cc1ccc(N(CC(=O)N/N=C/c2cc(C)n(-c3ccccc3)c2C)S(C)(=O)=O)c(C)c1	-6.7*	2	5	1.1
O=c1c(-c2nc3ccccc3s2)cccn1Cc1ccc(Cl)c(Cl)c1	nt	6	19	0.6
COc1ccc(-n2c(-c3ccc(F)cc3)cnc2SCC(=O)NCc2ccco2)cc1	-5.7*	3	10	0.75
Cc1ccc(C(=O)Nc2ccccc2-c2ccccc2)cc1S(=O)(=O)Nc1cccc(C)c1C	-6.3*	-1	12	-0.35
COc1cccc(-c2nn(-c3ccccc3)cc2C(=O)Nc2nccs2)c1	-5.2*	1	2	-0.46
Cc1ccccc1N=C(NOCc1ccc(Cl)cc1Cl)c1nonc1N	-2.4	-9	23	0.5
Oc1ccc2ccccc2c1C=NC12CN3CCN(CN(C3)C1)C2	0.2	-1	7	0.15
Oc1ccc2ccccc2c1C=Nc1ccc(N2CCOCC2)cc1	-0.5	4	72*[fluorescence artefact?]	-0.86
O=C(/C=C/NNC(=O)c1ccccc1)c1ccc(Br)cc1	-3.6	13	1	0.32
CCn1c(-c2ccccc2Cl)nn(CC(=O)Nc2cc(Cl)ccc2Cl)c1=S	-4.8*	4	7	1.5
CC1(C)Cc2c(sc(/N=C/N3CCCC3)c2C#N)C(C)(C)N1	0.8	13	6	0.3
